Laboratory results reported in paper PMC12222516 (Scientific Reports, 2025).

How the values were obtained:
MTT cytotoxicity assay = format: cell-based, human; details: human, normal human dermal fibroblast (HDF) cells
Method in brief: (§1)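 Human dermal fibroblasts grown in DMEM with 10% FBS, penicillin 100 units/mL, streptomycin 100 µg/mL and amphotericin B 0.25 µg/mL. Seeded at 2 × 10³ cells/well and left to adhere overnight at 37 °C, 5% CO2. Exposed to varying doses for 24 h, with 0.5% DMSO as untreated control. MTT at 1 mg/mL for 4 h at 37 °C. Formazan dissolved in DMSO and read at 570 nm. Viability expressed as % of control.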

[1] = test system: normal human dermal fibroblast (HDF) cells; assay: MTT cytotoxicity assay; format: cell-based; details: HDF cells, MTT
Method in brief: as §1

[2] = molecular target: α-glucosidase from Saccharomyces cerevisiae (Saccharomyces cerevisiae, UniProt P53341); assay: Enzyme kinetic study; format: biochemical
Sequence of α-glucosidase from Saccharomyces cerevisiae (P53341 whole entry): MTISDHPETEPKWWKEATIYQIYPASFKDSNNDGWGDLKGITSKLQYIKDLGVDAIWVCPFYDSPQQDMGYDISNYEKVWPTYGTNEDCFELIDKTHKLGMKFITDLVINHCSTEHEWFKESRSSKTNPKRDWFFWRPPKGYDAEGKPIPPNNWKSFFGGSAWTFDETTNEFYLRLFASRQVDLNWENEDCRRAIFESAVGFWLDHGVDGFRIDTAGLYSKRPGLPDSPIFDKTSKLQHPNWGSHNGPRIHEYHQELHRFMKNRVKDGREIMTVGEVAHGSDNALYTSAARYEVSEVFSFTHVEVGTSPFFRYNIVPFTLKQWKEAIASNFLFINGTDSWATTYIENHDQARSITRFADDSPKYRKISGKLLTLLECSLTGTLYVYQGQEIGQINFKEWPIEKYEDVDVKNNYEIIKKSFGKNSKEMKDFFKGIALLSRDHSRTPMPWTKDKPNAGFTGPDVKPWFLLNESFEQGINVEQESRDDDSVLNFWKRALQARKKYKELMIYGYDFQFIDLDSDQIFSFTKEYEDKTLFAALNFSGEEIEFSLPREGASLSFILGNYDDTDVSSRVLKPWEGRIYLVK
Method in brief: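 Yeast (S. cerevisiae) α-glucosidase, EC 3.2.1.20, kept at 0.02 U/mL. Run with and without test compound at several concentrations, across a range of p-NPG substrate concentrations. Inhibition type assigned from the Lineweaver–Burk plot. Ki taken from a secondary plot of slope against inhibitor concentration.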

Structure (SMILES)	CC50 at 24 h (MTT cytotoxicity assay) [µM]	cytotoxic effect on normal cells at given IC50 value [1]	Ki [2] [µM]	mode of inhibition ([2]; Lineweaver–Burk plots)
C[C@H]1CN(C(=O)Nc2ccc(C(F)(F)F)cc2)CCN1c1ccnc(Nc2ccc(Cl)cc2)n1 [Compound 7c, (S)-4-(2-((4-chlorophenyl)amino)pyrimidin-4-yl)-3-methyl-N-(4-(trifluoromethyl)phenyl)piperazine-1-carboxamide]	42.3			
C[C@H]1CN(C(=O)Nc2ccc(C(F)(F)F)cc2)CCN1c1ccnc(Nc2cccc([N+](=O)[O-])c2)n1 [Compound 17c, (S)-3-methyl-4-(2-((3-nitrophenyl)amino)pyrimidin-4-yl)-N-(4-(trifluoromethyl)phenyl)piperazine-1-carboxamide]	15.2			
C[C@H]1CN(C(=O)Nc2ccc(C(F)(F)F)cc2)CCN1c1ccnc(Nc2ccc(Cl)c(O)c2)n1 [Compound 21c, (S)-4-(2-((4-chloro-3-hydroxyphenyl)amino)pyrimidin-4-yl)-3-methyl-N-(4-(trifluoromethyl)phenyl)piperazine-1-carboxamide]	23.1	no cytotoxic effect	0.74	competitive inhibitor
C[C@H]1CN(C(=O)Nc2ccc(C(F)(F)F)cc2)CCN1c1ccnc(Nc2ccc(Cl)c(OCc3ccccc3)c2)n1 [Compound 22c, (S)-4-(2-((3-(benzyloxy)-4-chlorophenyl)amino)pyrimidin-4-yl)-3-methyl-N-(4-(trifluoromethyl)phenyl)piperazine-1-carboxamide]	> 200			
